Results: ChEMBL document CHEMBL1125130, “4-Alkyl-1,4-dihydropyridines derivatives as specific PAF-acether antagonists” (J Med Chem, 1990)

Legend:
Rattus norvegicus [1] = test: Tested in vivo for ability to inhibit PAF-induced hypotension in rats by measuring the drop in mean arterial blood pressure(mmHg) after 3 minutes activity; assay type: functional
How it was run: (§1)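 Male Sprague-Dawley rats (225 ± 2 g) under sodium pentobarbital (50 mg/kg ip). PAF 0.66 µg/kg injected; compounds 5 mg/kg iv given 3 min later at maximal blood pressure fall. Blood pressure changes recorded for 30 min after PAF, compared with vehicle controls (five rats per group).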

Rattus norvegicus [2] = test: Tested in vivo for ability to inhibit PAF-induced hypotension in rats by measuring the drop in mean arterial blood pressure(mmHg) after 20 minutes activity; assay type: functional; how it was run: as §1

SMILES | MABP (Rattus norvegicus [1]) [mmHg] | MABP (Rattus norvegicus [2]) [mmHg]
CCSCCO/C(O)=C1\C(C)=NC(C)=C(C(=O)OC)C1C (configuration not stated) | 68 | 32
CC1=NC(C)=C(C(=O)OCCSc2ccccc2)C(C)/C1=C(\O)OCC1CCCO1 (configuration not stated) | 63 | 21
CCO/C(O)=C1/C(C)=NC(C)=C(C(=O)OCCSc2ccccc2)C1C (configuration not stated) | 52 | 23
CO/C(O)=C1\C(C)=NC(C)=C(C(=O)OCCSC)C1C (configuration not stated) | 51 | 5
CO/C(O)=C1\C(C)=NC(C)=C(C(=O)OCCSc2ccccc2)C1C (configuration not stated) | 30 | 14
CCCC1C(C(=O)OCCSCC)=C(C)N=C(C)/C1=C(/O)OCC (configuration not stated) | 106 | 71
CCCC1C(C(=O)OCCSC)=C(C)N=C(C)/C1=C(/O)OCC (configuration not stated) | 101 | 60
CCO/C(O)=C1\C(C)=NC(C)=C(C(=O)OCCSC)C1C (configuration not stated) | 88 | 29
CC1=NC(C)=C(C(=O)OCCSc2ccccc2)C(C)/C1=C(\O)OC(C)C (configuration not stated) | 78 | 27
CCO/C(O)=C1\C(C)=NC(C)=C(C(=O)OCCSC)C1CC (configuration not stated) | 77 | 36
CCO/C(O)=C1\C(C)=NC(C)=C(C(=O)OCCSCC)C1C (configuration not stated) | 64 | 18
